Laboratory results reported in ChEMBL document CHEMBL1123944, “Tertiary 3- and 4-haloalkylamine analogues of oxotremorine as prodrugs of potent muscarinic agonists” (J Med Chem, 1988).

Tests used:
[1] = species on record: Cavia porcellus; test: Muscarinic activity in isolated guinea pig ileum; format: functional
How it was run: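 Guinea pig ileum in Tyrode solution (pH 7.4, 37 °C) containing 0.3 mM hexamethonium. Isotonic contractions recorded at 1 g tension. Cumulative concentration-response curves used stepwise 2.15-fold increments, with oxotremorine as reference. Parent compounds were dissolved in ice-cold water. Cyclized forms were pre-incubated in 50 mM phosphate buffer pH 7.4 at 37 °C for 30 h, 2 h or 1 min depending on the compound. EC50 given as mean ± SE over n preparations.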

[2] = (§1) The equipotent molar ratio relative to oxotremorine (EPMR); format: ADME
How it was run: (§2)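 Ileum EC50 taken as a ratio to the oxotremorine EC50 in guinea pig ileum contracting in Tyrode (pH 7.4, 37 °C, 0.3 mM hexamethonium). Curves were cumulative with 2.15-fold steps. Compounds were tested as parents in ice-cold water or after pre-cyclization in pH 7.4 phosphate buffer at 37 °C. Mean ± SE.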

[3] = First order rate constant for cyclization of the compound; format: ADME
How it was run: (§3)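 Haloalkylamine (1.5–2 mM) in 50 mM sodium phosphate buffer, pH 7.4, at 37 °C. Released halide measured by argentometric titration. Data fitted by nonlinear regression to θ = 1 − e^(−k1·t), giving the apparent first-order constant k1. Means ± SE of three determinations.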

[4] = Half life was measured; format: ADME; how it was run: as §3
[5] = species on record: Mus musculus; test: Analgesic activity was measured by tail flick assay; format: functional
How it was run: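 Male Swiss-Webster mice (24–30 g); drug in ice-cold saline (kept on ice ≤1 h), given ip after control reaction times were taken. Tail-flick reaction times recorded 10 min post-dose; responders were animals whose reaction time was at least twice control. Dose estimated by the up-and-down method.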

[6] = test system: Mus musculus; test: Muscarinic activity tested by measuring salivation in mice after ip administration; format: functional
How it was run: (§4)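 Male Swiss-Webster mice (24–30 g); compounds in ice-cold saline, used within 1 h, given ip or iv via tail vein. Salivation was scored by touching the mouth to absorbent paper at intervals over the first 10 min. Threshold dose estimated by the up-and-down method; mean ± SE.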

[7] = test system: Mus musculus; test: Muscarinic activity tested by measuring salivation in mice after iv administration; format: functional; how it was run: as §4
[8] = test system: Mus musculus; test: Muscarinic activity tested by measuring tremor in mice after ip administration; format: functional
How it was run: (§5)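 Male Swiss-Webster mice (24–30 g) dosed ip or iv via tail vein with compound in ice-cold saline (held on ice ≤1 h). Intermittent spontaneous (grade 2) tremor judged visually. Threshold dose estimated by the up-and-down method; mean ± SE.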

[9] = test system: Mus musculus; test: Muscarinic activity tested by measuring tremor in mice after iv administration; format: functional; how it was run: as §5
[10] = Toxicity was measured after iv administration; format: organism-based; conditions: mouse, in vivo
How it was run: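 Male Swiss-Webster mice (24–30 g) dosed iv with compound in ice-cold saline. LD50 estimated by the up-and-down method, with mortality counted at 1 h; mean ± SE.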

[11] = as §1; format: functional; how it was run: as §2

SMILES | EC50 [1] [µM] | Ratio [2] | K1 [3] [min⁻¹] | half-life [4] [min] | ED50 [5] [µmol/kg] | ED50 [6] [µmol/kg] | ED50 [7] [µmol/kg] | ED50 [8] [µmol/kg] | ED50 [9] [µmol/kg] | LD50 [10] [µmol/kg] | Ratio [11]
C[N+](C)(C)CCOC(N)=O.[Cl-] [CARBACHOL] | 0.12 | 2.6 |  |  |  |  |  |  |  |  | 
CN(CC#CCN1CCCC1=O)CCBr |  |  | 0.85 | 0.8 |  |  |  |  |  |  | 
CN(CC#CCN1CCCC1=O)CCCI | 0.136 |  | 0.0491 | 14.1 | 7.7 | 10.4 | 4.5 | 29.7 | 8.9 | > 125 | 2.95
CN(CC#CCN1CCCC1=O)CCCBr | 0.114 |  | 0.061 | 11.4 | 3.2 | 6 | 2.9 | 15.6 | 6.3 | 46.7 | 2.49
CC1CCC(=O)N1CC#CCN(C)CCCBr (stereo not given) | 1.14 |  | 0.0555 | 12.5 | 111 | 80.8 | 38 |  |  | > 250 | 23.7
O=C1CCCN1CC#CCN1CCCC1 [OXOTREMORINE] | 0.044 | 1 |  |  | 0.1 | 0.29 | 0.19 | 0.59 | 0.44 |  | 
CN(CC#CCN1CCCC1=O)CCCCCl | 0.538 |  | > 2 | < 0.4 | 10.3 | 4.2 | 1.1 |  | 3.6 | 8 | 10.2
C[N+]1(CC#CCN2CCCC2=O)CCCC1 | 0.401 | 8.31 |  |  |  |  |  |  |  |  | 
CN(CC#CCN1CCCC1=O)CCCCl | 0.12 | 2.78 | 0.0016 | 436 | 33.3 | 29.3 | 22.4 |  |  | 245 | 
CN(CC#CCN1CCCC1=O)CCCl |  |  | 0.019 | 36.5 |  |  |  |  |  |  | 
